Measured values: publication PMC5084670 (Cancer Science, 2016)

Assay: Phase I dose-escalation study: safety, adverse events
Type: in vivo, human
Outline: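 Oral test compound was given once daily in 28-day cycles after a 7-day single-dose run-in, in Japanese and Hong Kong/Taiwan groups escalated separately. Toxicity was graded by CTCAE v3.0 using laboratory tests, physical examination, vital signs, weight and periodic ECG. DLTs were grade 3–4 events over the run-in plus cycle 1. MTD was set by an adaptive Bayesian logistic regression model with overdose control.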

[1] = group 2, 400 mg q.d. (n = 12), All grades
[2] = group 2, 400 mg q.d. (n = 12), Grade 3
[3] = group 2, 400 mg q.d. (n = 12), Grade 4
[4] = group 2, 600 mg q.d. (n = 8), All grades
[5] = group 2, 600 mg q.d. (n = 8), Grade 3
[6] = group 2, 600 mg q.d. (n = 8), Grade 4
[7] = group 2, 800 mg q.d. (n = 4), All grades
[8] = group 2, 800 mg q.d. (n = 4), Grade 3
[9] = group 2, 800 mg q.d. (n = 4), Grade 4
[10] = group 2, All patients (n = 24), All grades
[11] = group 2, All patients (n = 24), Grade 3
[12] = group 2, All patients (n = 24), Grade 4

Compound: Cc1c(C(=O)Nc2ccc(N3C[C@@H](C)O[C@@H](C)C3)nc2)cccc1-c1ccc(OC(F)(F)F)cc1 [Sonidegib]
- Dysgeusia (drug-related adverse event) [1]: 2 (17) n (%)
- Fatigue (drug-related adverse event) [1]: 4 (33) n (%)
- Hepatic function abnormal (drug-related adverse event) [1]: 2 (17) n (%)
- Muscular weakness (drug-related adverse event) [1]: 0 (0) n (%)
- Myalgia (drug-related adverse event) [1]: 2 (17) n (%)
- Nausea (drug-related adverse event) [1]: 0 (0) n (%)
- Pyrexia (drug-related adverse event) [1]: 0 (0) n (%)
- Vomiting (drug-related adverse event) [1]: 0 (0) n (%)
- Blood creatine kinase increased (drug-related adverse event) [2]: 1 (8) n (%)
- Decreased appetite (drug-related adverse event) [2]: 0 (0) n (%)
- Diarrhea (drug-related adverse event) [2]: 0 (0) n (%)
- Dizziness (drug-related adverse event) [2]: 0 (0) n (%)
- Dysgeusia (drug-related adverse event) [2]: 0 (0) n (%)
- Fatigue (drug-related adverse event) [2]: 0 (0) n (%)
- Hepatic function abnormal (drug-related adverse event) [2]: 0 (0) n (%)
- Muscular weakness (drug-related adverse event) [2]: 0 (0) n (%)
- Myalgia (drug-related adverse event) [2]: 0 (0) n (%)
- Nausea (drug-related adverse event) [2]: 0 (0) n (%)
- Pyrexia (drug-related adverse event) [2]: 0 (0) n (%)
- Vomiting (drug-related adverse event) [2]: 0 (0) n (%)
- Blood creatine kinase increased (drug-related adverse event) [3]: 1 (8) n (%)
- Decreased appetite (drug-related adverse event) [3]: 0 (0) n (%)
- Diarrhea (drug-related adverse event) [3]: 0 (0) n (%)
- Dizziness (drug-related adverse event) [3]: 0 (0) n (%)
- Dysgeusia (drug-related adverse event) [3]: 0 (0) n (%)
- Fatigue (drug-related adverse event) [3]: 0 (0) n (%)
- Hepatic function abnormal (drug-related adverse event) [3]: 0 (0) n (%)
- Muscular weakness (drug-related adverse event) [3]: 0 (0) n (%)
- Myalgia (drug-related adverse event) [3]: 0 (0) n (%)
- Nausea (drug-related adverse event) [3]: 0 (0) n (%)
- Pyrexia (drug-related adverse event) [3]: 0 (0) n (%)
- Vomiting (drug-related adverse event) [3]: 0 (0) n (%)
- Blood creatine kinase increased (drug-related adverse event) [4]: 3 (38) n (%)
- Decreased appetite (drug-related adverse event) [4]: 3 (38) n (%)
- Diarrhea (drug-related adverse event) [4]: 1 (13) n (%)
- Dizziness (drug-related adverse event) [4]: 1 (13) n (%)
- Dysgeusia (drug-related adverse event) [4]: 3 (38) n (%)
- Fatigue (drug-related adverse event) [4]: 1 (13) n (%)
- Hepatic function abnormal (drug-related adverse event) [4]: 2 (25) n (%)
- Muscular weakness (drug-related adverse event) [4]: 1 (13) n (%)
- Myalgia (drug-related adverse event) [4]: 3 (38) n (%)
- Nausea (drug-related adverse event) [4]: 3 (38) n (%)
- Pyrexia (drug-related adverse event) [4]: 1 (13) n (%)
- Vomiting (drug-related adverse event) [4]: 2 (25) n (%)
- Blood creatine kinase increased (drug-related adverse event) [5]: 0 (0) n (%)
- Decreased appetite (drug-related adverse event) [5]: 0 (0) n (%)
- Diarrhea (drug-related adverse event) [5]: 0 (0) n (%)
- Dizziness (drug-related adverse event) [5]: 0 (0) n (%)
- Dysgeusia (drug-related adverse event) [5]: 0 (0) n (%)
- Fatigue (drug-related adverse event) [5]: 0 (0) n (%)
- Hepatic function abnormal (drug-related adverse event) [5]: 1 (13) n (%)
- Muscular weakness (drug-related adverse event) [5]: 0 (0) n (%)
- Myalgia (drug-related adverse event) [5]: 1 (13) n (%)
- Nausea (drug-related adverse event) [5]: 0 (0) n (%)
- Pyrexia (drug-related adverse event) [5]: 0 (0) n (%)
- Vomiting (drug-related adverse event) [5]: 0 (0) n (%)
- Blood creatine kinase increased (drug-related adverse event) [6]: 1 (13) n (%)
- Decreased appetite (drug-related adverse event) [6]: 0 (0) n (%)
- Diarrhea (drug-related adverse event) [6]: 0 (0) n (%)
- Dizziness (drug-related adverse event) [6]: 0 (0) n (%)
- Dysgeusia (drug-related adverse event) [6]: 0 (0) n (%)
- Fatigue (drug-related adverse event) [6]: 0 (0) n (%)
- Hepatic function abnormal (drug-related adverse event) [6]: 0 (0) n (%)
- Muscular weakness (drug-related adverse event) [6]: 0 (0) n (%)
- Myalgia (drug-related adverse event) [6]: 0 (0) n (%)
- Nausea (drug-related adverse event) [6]: 0 (0) n (%)
- Pyrexia (drug-related adverse event) [6]: 0 (0) n (%)
- Vomiting (drug-related adverse event) [6]: 0 (0) n (%)
- DLT in cycle 1 (creatine kinase elevation) (group 2, 800 mg): single DLT
- Blood creatine kinase increased (drug-related adverse event) [7]: 3 (75) n (%)
- Decreased appetite (drug-related adverse event) [7]: 2 (50) n (%)
- Diarrhea (drug-related adverse event) [7]: 1 (25) n (%)
- Dizziness (drug-related adverse event) [7]: 1 (25) n (%)
- Dysgeusia (drug-related adverse event) [7]: 1 (25) n (%)
- Fatigue (drug-related adverse event) [7]: 3 (75) n (%)
- Hepatic function abnormal (drug-related adverse event) [7]: 3 (75) n (%)
- Muscular weakness (drug-related adverse event) [7]: 3 (75) n (%)
- Myalgia (drug-related adverse event) [7]: 3 (75) n (%)
- Nausea (drug-related adverse event) [7]: 2 (50) n (%)
- Pyrexia (drug-related adverse event) [7]: 1 (25) n (%)
- Vomiting (drug-related adverse event) [7]: 1 (25) n (%)
- Blood creatine kinase increased (drug-related adverse event) [8]: 0 (0) n (%)
- Decreased appetite (drug-related adverse event) [8]: 1 (25) n (%)
- Diarrhea (drug-related adverse event) [8]: 0 (0) n (%)
- Dizziness (drug-related adverse event) [8]: 0 (0) n (%)
- Dysgeusia (drug-related adverse event) [8]: 0 (0) n (%)
- Fatigue (drug-related adverse event) [8]: 2 (50) n (%)
- Hepatic function abnormal (drug-related adverse event) [8]: 2 (50) n (%)
- Muscular weakness (drug-related adverse event) [8]: 2 (50) n (%)
- Myalgia (drug-related adverse event) [8]: 1 (25) n (%)
- Nausea (drug-related adverse event) [8]: 0 (0) n (%)
- Pyrexia (drug-related adverse event) [8]: 0 (0) n (%)
- Vomiting (drug-related adverse event) [8]: 0 (0) n (%)
- Blood creatine kinase increased (drug-related adverse event) [9]: 2 (50) n (%)
- Decreased appetite (drug-related adverse event) [9]: 0 (0) n (%)
- Diarrhea (drug-related adverse event) [9]: 0 (0) n (%)
- Dizziness (drug-related adverse event) [9]: 0 (0) n (%)
- Dysgeusia (drug-related adverse event) [9]: 0 (0) n (%)
- Fatigue (drug-related adverse event) [9]: 0 (0) n (%)
- Hepatic function abnormal (drug-related adverse event) [9]: 0 (0) n (%)
- Muscular weakness (drug-related adverse event) [9]: 0 (0) n (%)
- Myalgia (drug-related adverse event) [9]: 0 (0) n (%)
- Nausea (drug-related adverse event) [9]: 0 (0) n (%)
- Pyrexia (drug-related adverse event) [9]: 0 (0) n (%)
- Vomiting (drug-related adverse event) [9]: 0 (0) n (%)
- Blood creatine kinase increased (drug-related adverse event) [10]: 12 (50) n (%)
- Decreased appetite (drug-related adverse event) [10]: 5 (21) n (%)
- Diarrhea (drug-related adverse event) [10]: 2 (8) n (%)
- Dizziness (drug-related adverse event) [10]: 2 (8) n (%)
- Dysgeusia (drug-related adverse event) [10]: 6 (25) n (%)
- Fatigue (drug-related adverse event) [10]: 8 (33) n (%)
- Hepatic function abnormal (drug-related adverse event) [10]: 7 (29) n (%)
- Muscular weakness (drug-related adverse event) [10]: 4 (17) n (%)
- Myalgia (drug-related adverse event) [10]: 8 (33) n (%)
- Nausea (drug-related adverse event) [10]: 5 (21) n (%)
- Pyrexia (drug-related adverse event) [10]: 2 (8) n (%)
- Vomiting (drug-related adverse event) [10]: 3 (13) n (%)
- Blood creatine kinase increased (drug-related adverse event) [11]: 1 (4) n (%)
- Decreased appetite (drug-related adverse event) [11]: 1 (4) n (%)
- Diarrhea (drug-related adverse event) [11]: 0 (0) n (%)
- Dizziness (drug-related adverse event) [11]: 0 (0) n (%)
- Dysgeusia (drug-related adverse event) [11]: 0 (0) n (%)
- Fatigue (drug-related adverse event) [11]: 2 (8) n (%)
- Hepatic function abnormal (drug-related adverse event) [11]: 3 (13) n (%)
- Muscular weakness (drug-related adverse event) [11]: 2 (8) n (%)
- Myalgia (drug-related adverse event) [11]: 2 (8) n (%)
- Nausea (drug-related adverse event) [11]: 0 (0) n (%)
- Pyrexia (drug-related adverse event) [11]: 0 (0) n (%)
- Vomiting (drug-related adverse event) [11]: 0 (0) n (%)
- Blood creatine kinase increased (drug-related adverse event) [12]: 4 (17) n (%)
- Decreased appetite (drug-related adverse event) [12]: 0 (0) n (%)
- Diarrhea (drug-related adverse event) [12]: 0 (0) n (%)
- Dizziness (drug-related adverse event) [12]: 0 (0) n (%)
- Dysgeusia (drug-related adverse event) [12]: 0 (0) n (%)
- Fatigue (drug-related adverse event) [12]: 0 (0) n (%)
- Hepatic function abnormal (drug-related adverse event) [12]: 0 (0) n (%)
- Muscular weakness (drug-related adverse event) [12]: 0 (0) n (%)
- Myalgia (drug-related adverse event) [12]: 0 (0) n (%)
- Nausea (drug-related adverse event) [12]: 0 (0) n (%)
- Pyrexia (drug-related adverse event) [12]: 0 (0) n (%)
- Vomiting (drug-related adverse event) [12]: 0 (0) n (%)
- Maximum tolerated dose (MTD) (group 2, Bayesian logistic regression model, all grade 3 or 4 blood CK elevation incidents): 600 mg q.d.
- Drug-related AE: abnormal hepatic function (group 2, all doses): 29%
- Drug-related AE: fatigue (group 2, all doses): 33%
- Drug-related AE: increase in CK levels (group 2, all doses): 50%
- Drug-related AE: myalgia (group 2, all doses): 33%
- Patients with at least one AE suspected to be related to sonidegib (group 2, n = 18): 75%
- Patients with SAEs that led to drug discontinuation (in each group): four
- Time to recovery of CK after interruption of drug (most cases): 1 month
- Renal impairment or renal failure (patients with grade 3 or 4 CK elevation and high blood myoglobin): no patients experienced renal impairment or renal failure
- CK re-elevation after restart with a 200 mg dose (three patients at 400 mg interrupted for grade 3 CK elevation): not observed
